From ChEMBL document CHEMBL1142287, “Anti-Pneumocystis carinii and antiplasmodial activities of primaquine-derived imidazolidin-4-ones” (Bioorg Med Chem Lett, 2008)

Key:
[1] = test system: Plasmodium falciparum; assay: Antiplasmodial activity against chloroquine-resistant Plasmodium falciparum W2; format: functional, organism-based
Outline: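 Parasite development assay against P. falciparum W2, run by the authors' earlier method. Values in μM, each the average of at least three determinations.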

[2] = test system: Pneumocystis carinii; assay: Antimicrobial activity against Pneumocystis carinii assessed as ATP levels after 72 hrs by luciferase assay; format: functional, organism-based
Outline: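 P. carinii organism preparations screened before use for microbial contamination, ATP content, karyotype and host cell content. Compounds incubated with organisms for 72 h, then ATP measured as relative light units. Each concentration tested in triplicate wells and averaged, with triplicate runs using separate organism isolation batches. Activity averaged from at least three determinations.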

[3] = Half life of hydrolysis in buffer at pH 7.4; format: ADME
Outline: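 Hydrolytic stability followed in pH 7.4 buffer at 37 °C; half-life derived from the decay.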

Row | IC50 [2] | Compound | IC50 [1] | IC50 ([2]; Pneumocystis carinii, 72 h) | half-life [3]
1 | – | COc1cc(NC(C)CCCN2C(=O)[C@H](Cc3ccccc3)NC2(C)C)c2ncccc2c1 (some centres not stated) | > 50 µM | 32 µM | –
2 | – | COc1cc(NC(C)CCCN2C(=O)[C@H](C(C)C)NC23CCCCCC3)c2ncccc2c1 (some centres not stated) | 8.89 µM | 6 µM | > 240 h
3 | – | COc1cc(NC(C)CCCN2C(=O)[C@H](C(C)C)NC23CCCCC3)c2ncccc2c1 (some centres not stated) | > 50 µM | 26 µM | –
4 | – | COc1cc(NC(C)CCCN2C(=O)[C@H](C(C)C)NC23CCCC3)c2ncccc2c1 (some centres not stated) | > 50 µM | 23 µM | –
5 | – | COc1cc(NC(C)CCCN2C(=O)[C@H](Cc3ccccc3)NC23CCCC3)c2ncccc2c1 (some centres not stated) | > 50 µM | 12 µM | –
6 | – | COc1cc(NC(C)CCCN2C(=O)[C@H](C)NC2(C)C)c2ncccc2c1 (some centres not stated) | > 50 µM | 226 µM | –
7 | – | COc1cc(NC(C)CCCN2C(=O)[C@H](CC(C)C)NC23CCCCCC3)c2ncccc2c1 (some centres not stated) | 2.63 µM | 4.1 µM | –
8 | – | COc1cc(NC(C)CCCN2C(=O)[C@H](C)NC23CCC(C)CC3)c2ncccc2c1 (some centres not stated) | – | 23 µM | –
9 | – | COc1cc(NC(C)CCCN2C(=O)CNC23CCCCC3)c2ncccc2c1 (configuration not stated) | > 50 µM | 43 µM | –
10 | – | COc1cc(NC(C)CCCN2C(=O)[C@H](C)NC23CCCCCC3)c2ncccc2c1 (some centres not stated) | 2.42 µM | 1.9 µM | –
11 | – | COc1cc(NC(C)CCCN2C(=O)CNC2(C)C)c2ncccc2c1 (configuration not stated) | 9.08 µM | 23 µM | –
12 | – | COc1cc(NC(C)CCCN2C(=O)[C@H](C(C)C)NC2(C)C)c2ncccc2c1 (some centres not stated) | > 50 µM | 40 µM | –
13 | 21 µM | COc1cc(NC(C)CCCN2C(=O)C(Cc3ccccc3)NC2c2ccccc2C)c2ncccc2c1 (stereo in doubt; 2m1) | – | – | –
14 | – | COc1cc(NC(C)CCCN2C(=O)C(Cc3ccccc3)NC2c2ccccc2C)c2ncccc2c1 (stereo in doubt; 2m2) | – | 13 µM | –
15 | – | COc1cc(NC(C)CCCN)c2ncccc2c1 (configuration not stated) [PRIMAQUINE] | – | 2.5 µM | –
